Measurements pooled from the literature.
Lines come from different studies, so protocols differ.

The solubility of `O=C(Nc1ccc(-c2ccc(C(=O)Nc3cccc4cccc(S(=O)(=O)O)c34)cc2)cc1)c1ccc([N+](=O)[O-])cc1` is reported as 4.7 µg/mL (water).
The solubility of `COc1cc(C)c2[nH]cc(/C=N/NC(=N)NCCc3cccnc3)c2c1` is reported as 30.1 µM (PBS; 2 h; pH 7.4).
The solubility of `CCCSc1ccc2nc(NC(=O)OC)[nH]c2c1` is reported as less than 1 µg/mL (water; 24 h).
With `COc1ccc(NC(=O)N2CCCCN3[C@H](CN(C)C)[C@H](c4ccc(C#Cc5ccccc5)cc4)[C@@H]3C2)cc1` the solubility was 155 µM (aqueous buffer; pH 1).
`COc1cc([C@@H]2c3cc4c(cc3[C@H](O)[C@H]3COC(=O)[C@H]23)OCO4)cc(OC)c1OC` gave a solubility of 2200 µg/mL (water).
With `C=CC[C@@]1(C)NC(=O)CNC(=O)[C@H](Cc2c[nH]c3ccccc23)NC(=O)[C@H](CC(=O)O)NC(=O)[C@H](CCC(N)=O)NC(=O)[C@H](Cc2c[nH]c3ccccc23)NC(=O)[C@H](C(C)C)NC(=O)[C@@H](NC(=O)[C@@H](NC(C)=O)[C@@H](C)CC)CSSC[C@@H](C(=O)N[C@H](C(N)=O)[C@@H](C)O)NC(=O)[C@H](CCCNC(=N)N)NC(=O)[C@H](Cc2c[nH]cn2)NC1=O` the solubility was 3350 µg/mL (PBS; pH 7.4).
`O=C1C=C(N(Cc2ccc(Cl)nc2)CC(F)F)CO1` gave a solubility of 3000 µg/mL (water; pH 7).
With `CC[C@H](C)[C@H](NC(=O)[C@H](Cc1ccccc1)NC(=O)[C@H](Cc1ccc(O)cc1)NC(=O)[C@@H]1CCCN1C(=O)[C@@H](N)Cc1ccc(O)cc1)C(=O)N1CCC[C@H]1C(=O)N[C@@H](C)C(=O)NCC(=O)N[C@H](CCCCN)C(=O)NCC(=O)N[C@@H](CCC(=O)O)C(=O)N[C@H](C(=O)N[C@@H](CC(N)=O)C(=O)N[C@@H](CC(C)C)[C@@H](O)CC(=O)N[C@H](C(=O)N[C@@H](C)C(=O)N[C@@H](CCC(=O)O)C(=O)N1CCC[C@@H]1C(=O)N[C@@H](CCCCNC(=O)CCC(=O)O[C@H]1CC[C@@]2(C)C(=CC[C@H]3[C@@H]4CC[C@H]([C@H](C)CCCC(C)C)[C@@]4(C)CC[C@@H]32)C1)C(N)=O)C(C)C)C(C)C` the solubility was greater than 2450 µg/mL (aqueous buffer; pH 6.5).
`CC[C@H](C)[C@H](NC(=O)[C@H](CCCNC(=N)N)NC(=O)[C@H](CCC(=O)O)NC(C)=O)C(=O)N[C@H]1CSSC[C@@H](C(=O)N[C@H](C(N)=O)[C@@H](C)O)NC(=O)[C@H](CCCNC(=N)N)NC(=O)[C@H](Cc2c[nH]cn2)NC(=O)[C@H](Cc2cccc3ccccc23)NC(=O)CNC(=O)[C@H](Cc2c[nH]c3ccccc23)NC(=O)[C@H](CC(=O)O)NC(=O)[C@H](CCC(N)=O)NC(=O)[C@H](Cc2cccc3ccccc23)NC(=O)[C@H](C(C)C)NC1=O` gave a solubility of 160 µg/mL (PBS; pH 7.4).
`COc1ccc2c(c1)NC(=O)CN2c1nc(C)nc2c1CCC2` has a solubility of 26.4 µg/mL (aqueous buffer; pH 7.4).
For `CC[C@H](C)[C@H](NC(C)=O)C(=O)N[C@H]1CSSC[C@@H](C(=O)N[C@H](C(N)=O)[C@@H](C)O)NC(=O)[C@H](CCCNC(=N)N)NC(=O)[C@H](Cc2cnc[nH]2)NC(=O)[C@H](Cc2cccc3ccccc23)NC(=O)CNC(=O)[C@H](Cc2c[nH]c3ccccc23)NC(=O)[C@H](CC(=O)O)NC(=O)[C@H](CCC(N)=O)NC(=O)[C@H](Cc2cn(C)c3ccccc23)NC(=O)[C@H](C(C)C)NC1=O`, the solubility was 110 µg/mL (PBS; pH 7.4).
The solubility of `CNC(=O)O[C@@H](C)/C=C\C(=O)N[C@H]1CC[C@@H](C/C=C(C)/C=C/[C@@H]2C[C@]3(CO3)CC(C)(C)O2)CC1` is reported as 45 µM (HPLC; PBS).
With `Clc1ccc(CSc2nnc(-c3ccccn3)n2Cc2ccco2)cc1Cl` the solubility was less than 0.1 µg/mL (aqueous buffer; pH 5).
`CC[C@H](C)[C@H](NC(C)=O)C(=O)N[C@H]1CSSC[C@@H](C(=O)N[C@H](C(N)=O)[C@@H](C)O)NC(=O)[C@H](CCCNC(=N)N)NC(=O)[C@H](Cc2cnc[nH]2)NC(=O)[C@H](Cc2cccc3ccccc23)NC(=O)CNC(=O)[C@H](Cc2c[nH]c3ccccc23)NC(=O)[C@H](CC(=O)O)NC(=O)[C@H](CCC(N)=O)NC(=O)[C@H](Cc2c[nH]c3ccccc23)NC(=O)[C@H](C(C)C)NC1=O` has a solubility of 150 µg/mL (PBS; pH 7.4).
